Reference: ChEMBL document CHEMBL5705905, “Pharmacological targeting of kinases MST1 and MST2 augments tissue repair and regeneration” (Sci Transl Med, 2016)

Legend:
[1] = target: Serine/threonine-protein kinase MARK2 (Homo sapiens) (UniProt Q7KZI7); assay: Inhibition of MARK2 (unknown origin) assessed as remaining activity at 1 uM by Kinome scan method relative to control
[2] = MRT (0 to infinity) in male Sprague-Dawley rat at 5 mg/kg, iv measured for 24 hrs by LC-MS/MS analysis; format: ADME, organism-based; conditions: in vivo
[3] = Acute toxicity in mouse assessed as increase in CK19-positive cells at 1 mg/kg,ip administrated once a daily for 3 weeks by H and E staining based immunohistochemical analysis relative to control; format: organism-based, Liver; conditions: in vivo, 504 h
Outline: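 Postnatal mice dosed from 10 days of age with vehicle or 1 mg/kg once per day for 21 days (3 weeks). Vehicle is 0.1% citric acid aqueous solution containing 20% Kolliphor HS 15. Liver sections stained with H&E and by IHC for CK19 and BrdU, with positive cells quantified (n = 3). Liver/body weight ratio recorded (n = 4). Values are means ± SD versus vehicle, Student's t test.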

[4] = target: Peripheral plasma membrane protein CASK (Homo sapiens) (UniProt O14936); assay: Inhibition of CASK (unknown origin) assessed as remaining activity at 1 uM by Kinome scan method relative to control
Outline: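 Active-site-dependent competition-binding profiling (KINOMEscan) at 1 μM against a 468-kinase panel; compound supplied from a 10 mM DMSO stock. Read-out is ctrl% = (test signal − positive control signal)/(negative control signal − positive control signal) × 100. DMSO is the negative control (100%) and a control compound the positive control (0%). Lower ctrl% means tighter binding.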

[5] = target: Tyrosine-protein kinase JAK1 (Homo sapiens, UniProt P23458); assay: Inhibition of JAK1 JH2 domain (unknown origin) assessed as remaining activity at 1 uM by Kinome scan method relative to control
[6] = target: Serine/threonine-protein kinase PAK 6 (Homo sapiens) (UniProt Q9NQU5); assay: Inhibition of PAK6 (unknown origin) assessed as remaining activity at 1 uM by Kinome scan method relative to control
[7] = target: Serine/threonine-protein kinase WNK3 (Homo sapiens) (UniProt Q9BYP7); assay: Inhibition of WNK3 (unknown origin) assessed as remaining activity at 1 uM by Kinome scan method relative to control
[8] = target: T1, Serine/threonine-protein kinase 3 (Homo sapiens, UniProt Q13188); assay: Inhibition of recombinant His-tagged full-length MST2 (unknown origin) expressing in Escherichia coli assessed as MOB1a phosphorylation level incubated for 30 min in the presence of 30 uM ATP by immunoblot analysis
T1 sequence (Q13188 whole entry): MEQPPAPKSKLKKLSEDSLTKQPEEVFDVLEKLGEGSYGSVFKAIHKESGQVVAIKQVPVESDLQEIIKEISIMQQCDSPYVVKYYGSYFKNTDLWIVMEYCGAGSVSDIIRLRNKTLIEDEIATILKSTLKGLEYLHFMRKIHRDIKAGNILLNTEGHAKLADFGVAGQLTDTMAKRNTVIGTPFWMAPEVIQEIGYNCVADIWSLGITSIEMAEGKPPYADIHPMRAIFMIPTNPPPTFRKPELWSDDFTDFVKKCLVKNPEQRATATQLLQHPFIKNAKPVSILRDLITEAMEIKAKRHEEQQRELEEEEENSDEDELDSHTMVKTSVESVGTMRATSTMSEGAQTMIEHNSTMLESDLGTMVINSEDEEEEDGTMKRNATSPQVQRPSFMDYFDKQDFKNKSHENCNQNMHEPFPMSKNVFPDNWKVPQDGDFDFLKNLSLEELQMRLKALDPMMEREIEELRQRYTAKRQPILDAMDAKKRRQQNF

[9] = target: Serine/threonine-protein kinase VRK2 (Homo sapiens) (UniProt Q86Y07); assay: Inhibition of VRK2 (unknown origin) assessed as remaining activity at 1 uM by Kinome scan method relative to control
[10] = target: Cyclin-G-associated kinase (Homo sapiens) (UniProt O14976); assay: Inhibition of GAK (unknown origin) assessed as remaining activity at 1 uM by Kinome scan method relative to control
[11] = target: Serine/threonine-protein kinase DCLK1 (Homo sapiens, UniProt O15075); assay: Inhibition of DCAMKL1 (unknown origin) in presence of ATP by enzymatic assay
[12] = target: Serine/threonine-protein kinase TAO2 (Homo sapiens, UniProt Q9UL54); assay: Binding affinity to TAOK2 (unknown origin) assessed as dissociation constant
[13] = target: Rhodopsin kinase GRK1 (Homo sapiens) (UniProt Q15835); assay: Inhibition of GRK1 (unknown origin) assessed as remaining activity at 1 uM by Kinome scan method relative to control
Sequence of Rhodopsin kinase GRK1 (Homo sapiens) (Q15835 whole entry): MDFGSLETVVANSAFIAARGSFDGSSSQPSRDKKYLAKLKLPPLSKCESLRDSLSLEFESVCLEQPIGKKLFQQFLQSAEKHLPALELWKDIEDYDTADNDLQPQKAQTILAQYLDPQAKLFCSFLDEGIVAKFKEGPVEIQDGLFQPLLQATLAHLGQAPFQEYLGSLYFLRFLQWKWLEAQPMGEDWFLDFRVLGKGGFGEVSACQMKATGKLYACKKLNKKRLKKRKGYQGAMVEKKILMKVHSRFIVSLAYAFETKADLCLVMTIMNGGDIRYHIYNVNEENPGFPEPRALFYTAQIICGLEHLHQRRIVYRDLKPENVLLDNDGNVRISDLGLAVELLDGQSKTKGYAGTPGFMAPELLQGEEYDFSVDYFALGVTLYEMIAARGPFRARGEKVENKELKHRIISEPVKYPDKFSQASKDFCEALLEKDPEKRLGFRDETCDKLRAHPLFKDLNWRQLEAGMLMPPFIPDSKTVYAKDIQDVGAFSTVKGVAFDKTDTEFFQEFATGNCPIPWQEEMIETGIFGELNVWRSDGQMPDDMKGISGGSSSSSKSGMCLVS

[14] = target: Serine/threonine-protein kinase pim-1 (Homo sapiens) (UniProt P11309); assay: Inhibition of PIM1 (unknown origin) assessed as remaining activity at 1 uM by Kinome scan method relative to control
Sequence of Serine/threonine-protein kinase pim-1 (Homo sapiens) (P11309 whole entry, looked up): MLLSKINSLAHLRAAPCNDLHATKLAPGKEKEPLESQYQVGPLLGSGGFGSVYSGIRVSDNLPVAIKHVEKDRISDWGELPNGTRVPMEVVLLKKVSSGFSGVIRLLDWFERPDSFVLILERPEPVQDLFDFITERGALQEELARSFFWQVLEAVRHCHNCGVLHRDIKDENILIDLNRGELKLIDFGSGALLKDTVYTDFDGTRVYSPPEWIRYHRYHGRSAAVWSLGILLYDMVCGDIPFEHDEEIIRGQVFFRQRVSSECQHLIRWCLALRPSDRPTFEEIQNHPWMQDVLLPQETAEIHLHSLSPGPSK

[15] = Toxicity in mouse assessed as cancer cell growth at 1 mg/kg, ip administered for 2 months; format: organism-based; conditions: in vivo, 1460 h
Outline: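 Wild-type mice were given 1 mg/kg i.p. daily for 2 months and examined for cancer growth and serum α-fetoprotein.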

[16] = target: Bone morphogenetic protein receptor type-2 (Homo sapiens) (UniProt Q13873); assay: Inhibition of BMPR2 (unknown origin) assessed as remaining activity at 1 uM by Kinome scan method relative to control
Sequence of Bone morphogenetic protein receptor type-2 (Homo sapiens) (Q13873 whole entry): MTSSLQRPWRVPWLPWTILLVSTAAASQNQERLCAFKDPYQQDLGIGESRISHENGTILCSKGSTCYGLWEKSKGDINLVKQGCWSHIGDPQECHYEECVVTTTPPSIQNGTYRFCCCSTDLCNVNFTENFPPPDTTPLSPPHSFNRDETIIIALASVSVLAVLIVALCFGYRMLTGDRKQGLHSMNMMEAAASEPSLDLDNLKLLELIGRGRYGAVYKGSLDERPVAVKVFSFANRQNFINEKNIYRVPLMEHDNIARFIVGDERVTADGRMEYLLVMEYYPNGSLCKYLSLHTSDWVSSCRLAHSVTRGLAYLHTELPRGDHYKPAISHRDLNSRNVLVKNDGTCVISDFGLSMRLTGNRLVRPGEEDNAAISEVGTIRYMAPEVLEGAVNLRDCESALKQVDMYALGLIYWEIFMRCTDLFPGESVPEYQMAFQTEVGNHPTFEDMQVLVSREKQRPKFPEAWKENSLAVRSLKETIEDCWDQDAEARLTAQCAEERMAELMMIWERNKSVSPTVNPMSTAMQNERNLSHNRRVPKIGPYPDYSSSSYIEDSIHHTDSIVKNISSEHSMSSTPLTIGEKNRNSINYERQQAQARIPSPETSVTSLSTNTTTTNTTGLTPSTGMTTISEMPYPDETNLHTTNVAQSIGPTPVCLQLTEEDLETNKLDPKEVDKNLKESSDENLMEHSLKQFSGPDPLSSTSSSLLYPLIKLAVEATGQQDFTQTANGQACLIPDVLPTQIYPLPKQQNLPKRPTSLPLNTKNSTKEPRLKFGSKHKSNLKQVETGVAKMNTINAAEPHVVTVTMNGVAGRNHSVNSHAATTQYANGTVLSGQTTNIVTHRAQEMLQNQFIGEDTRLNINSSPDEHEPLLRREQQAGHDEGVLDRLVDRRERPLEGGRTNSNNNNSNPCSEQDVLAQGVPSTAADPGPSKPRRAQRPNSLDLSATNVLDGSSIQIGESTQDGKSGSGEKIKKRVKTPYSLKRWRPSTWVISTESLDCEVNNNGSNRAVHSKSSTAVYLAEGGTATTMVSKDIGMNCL
Outline: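 Active-site-dependent competition-binding (KINOMEscan) panel of 468 kinases, test compound at 1 μM (from a 10 mM DMSO stock). Read-out is ctrl% = (test signal − positive control signal)/(negative control signal − positive control signal) × 100. DMSO is the negative control (100%) and a control compound is the positive control (0%). Lower ctrl% means tighter binding.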

[17] = target: Phosphatidylinositol 4-phosphate 5-kinase type-1 gamma (Homo sapiens, UniProt O60331); assay: Binding affinity to PIP5K1C (unknown origin) assessed as dissociation constant
[18] = target: Wee1-like protein kinase 2 (Homo sapiens) (UniProt P0C1S8); assay: Inhibition of WEE2 (unknown origin) assessed as remaining activity at 1 uM by Kinome scan method relative to control
[19] = system: Receptor-type tyrosine-protein kinase FLT3 (Homo sapiens), P36888 [UNDEFINED MUTATION]; assay: Inhibition of FLT3 ITD mutant (unknown origin) assessed as remaining activity at 1 uM by Kinome scan method relative to control
Sequence of Receptor-type tyrosine-protein kinase FLT3 (Homo sapiens), P36888 [UNDEFINED MUTATION] (P36888 whole entry, looked up, change not shown): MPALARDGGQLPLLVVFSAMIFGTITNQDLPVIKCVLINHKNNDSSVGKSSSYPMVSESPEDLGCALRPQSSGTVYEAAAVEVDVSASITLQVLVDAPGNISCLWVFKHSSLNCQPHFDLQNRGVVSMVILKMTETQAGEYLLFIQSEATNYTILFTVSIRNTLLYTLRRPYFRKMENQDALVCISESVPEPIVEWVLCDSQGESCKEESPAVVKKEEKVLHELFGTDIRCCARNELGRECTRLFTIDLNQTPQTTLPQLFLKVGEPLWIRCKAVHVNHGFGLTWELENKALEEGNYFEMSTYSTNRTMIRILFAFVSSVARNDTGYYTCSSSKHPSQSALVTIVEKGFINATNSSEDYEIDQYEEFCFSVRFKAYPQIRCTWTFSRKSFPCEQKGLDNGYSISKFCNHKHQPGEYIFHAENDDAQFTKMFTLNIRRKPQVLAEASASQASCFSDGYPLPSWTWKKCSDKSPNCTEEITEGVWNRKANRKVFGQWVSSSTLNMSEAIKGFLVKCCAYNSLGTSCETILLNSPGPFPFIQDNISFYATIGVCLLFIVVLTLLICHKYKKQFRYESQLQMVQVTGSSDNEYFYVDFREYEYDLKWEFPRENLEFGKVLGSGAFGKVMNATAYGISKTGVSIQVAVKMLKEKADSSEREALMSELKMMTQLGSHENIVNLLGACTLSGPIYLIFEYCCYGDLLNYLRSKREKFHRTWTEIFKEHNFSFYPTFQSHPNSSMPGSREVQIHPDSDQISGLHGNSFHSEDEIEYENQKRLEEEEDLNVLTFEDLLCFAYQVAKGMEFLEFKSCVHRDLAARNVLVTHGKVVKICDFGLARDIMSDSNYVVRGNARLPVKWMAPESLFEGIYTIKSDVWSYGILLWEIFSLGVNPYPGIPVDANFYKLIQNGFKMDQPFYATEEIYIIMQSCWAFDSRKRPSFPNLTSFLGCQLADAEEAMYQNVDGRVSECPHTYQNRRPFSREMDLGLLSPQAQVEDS

[20] = target: MAP/microtubule affinity-regulating kinase 3 (Homo sapiens) (UniProt P27448); assay: Inhibition of MARK3 (unknown origin) assessed as remaining activity at 1 uM by Kinome scan method relative to control
[21] = target: Macrophage-stimulating protein receptor (Homo sapiens) (UniProt Q04912); assay: Inhibition of MST1R (unknown origin) assessed as remaining activity at 1 uM by Kinome scan method relative to control
Sequence of Macrophage-stimulating protein receptor (Homo sapiens) (Q04912 25-304 limits assumed): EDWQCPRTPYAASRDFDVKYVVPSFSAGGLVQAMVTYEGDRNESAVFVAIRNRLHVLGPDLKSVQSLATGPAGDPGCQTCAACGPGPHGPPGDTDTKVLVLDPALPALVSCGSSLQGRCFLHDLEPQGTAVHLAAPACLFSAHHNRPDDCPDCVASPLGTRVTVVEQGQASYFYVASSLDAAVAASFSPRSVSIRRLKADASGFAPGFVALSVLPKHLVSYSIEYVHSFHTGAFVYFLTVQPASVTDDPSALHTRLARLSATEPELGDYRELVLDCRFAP
Sequence of Macrophage-stimulating protein receptor (Homo sapiens) (Q04912 310-1400 limits assumed): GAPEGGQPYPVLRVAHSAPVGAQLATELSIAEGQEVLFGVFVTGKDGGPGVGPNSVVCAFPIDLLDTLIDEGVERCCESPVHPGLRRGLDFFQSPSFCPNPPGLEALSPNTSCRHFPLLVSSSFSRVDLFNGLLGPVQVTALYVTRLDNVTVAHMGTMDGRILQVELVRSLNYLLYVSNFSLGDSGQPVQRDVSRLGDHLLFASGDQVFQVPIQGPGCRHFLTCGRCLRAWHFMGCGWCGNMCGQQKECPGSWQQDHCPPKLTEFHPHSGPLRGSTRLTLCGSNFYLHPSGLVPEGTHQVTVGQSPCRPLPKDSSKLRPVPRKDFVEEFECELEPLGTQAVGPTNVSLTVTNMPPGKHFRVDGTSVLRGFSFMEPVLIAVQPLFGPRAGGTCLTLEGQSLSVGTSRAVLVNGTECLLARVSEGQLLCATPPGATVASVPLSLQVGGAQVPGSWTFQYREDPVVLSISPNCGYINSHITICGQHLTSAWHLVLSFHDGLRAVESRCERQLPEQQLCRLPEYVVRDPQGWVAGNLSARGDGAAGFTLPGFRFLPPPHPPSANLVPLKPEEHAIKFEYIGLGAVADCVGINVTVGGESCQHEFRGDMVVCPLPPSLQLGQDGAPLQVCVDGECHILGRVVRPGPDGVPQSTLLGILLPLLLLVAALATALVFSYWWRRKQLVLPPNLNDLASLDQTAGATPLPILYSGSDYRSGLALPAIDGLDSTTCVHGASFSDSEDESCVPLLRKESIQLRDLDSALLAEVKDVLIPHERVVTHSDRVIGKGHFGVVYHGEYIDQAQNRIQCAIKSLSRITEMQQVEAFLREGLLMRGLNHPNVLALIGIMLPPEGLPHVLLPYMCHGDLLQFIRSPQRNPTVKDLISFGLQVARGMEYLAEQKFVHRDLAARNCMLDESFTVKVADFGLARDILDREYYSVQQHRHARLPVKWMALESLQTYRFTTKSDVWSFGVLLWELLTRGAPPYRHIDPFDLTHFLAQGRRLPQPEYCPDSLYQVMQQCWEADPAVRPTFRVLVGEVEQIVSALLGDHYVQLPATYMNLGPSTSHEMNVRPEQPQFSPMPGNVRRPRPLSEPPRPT

[22] = system: Tyrosine-protein kinase ABL1 (Homo sapiens), P00519 [F317L]; assay: Inhibition of phosphorylated ABL1 F317L mutant (unknown origin) assessed as remaining activity at 1 uM by Kinome scan method relative to control
[23] = system: Tyrosine-protein kinase ABL1 (Homo sapiens), P00519 [F317I]; assay: Inhibition of phosphorylated ABL1 F317I mutant (unknown origin) assessed as remaining activity at 1 uM by Kinome scan method relative to control

Sequence of Serine/threonine-protein kinase MARK2 (Homo sapiens) (Q7KZI7 whole entry): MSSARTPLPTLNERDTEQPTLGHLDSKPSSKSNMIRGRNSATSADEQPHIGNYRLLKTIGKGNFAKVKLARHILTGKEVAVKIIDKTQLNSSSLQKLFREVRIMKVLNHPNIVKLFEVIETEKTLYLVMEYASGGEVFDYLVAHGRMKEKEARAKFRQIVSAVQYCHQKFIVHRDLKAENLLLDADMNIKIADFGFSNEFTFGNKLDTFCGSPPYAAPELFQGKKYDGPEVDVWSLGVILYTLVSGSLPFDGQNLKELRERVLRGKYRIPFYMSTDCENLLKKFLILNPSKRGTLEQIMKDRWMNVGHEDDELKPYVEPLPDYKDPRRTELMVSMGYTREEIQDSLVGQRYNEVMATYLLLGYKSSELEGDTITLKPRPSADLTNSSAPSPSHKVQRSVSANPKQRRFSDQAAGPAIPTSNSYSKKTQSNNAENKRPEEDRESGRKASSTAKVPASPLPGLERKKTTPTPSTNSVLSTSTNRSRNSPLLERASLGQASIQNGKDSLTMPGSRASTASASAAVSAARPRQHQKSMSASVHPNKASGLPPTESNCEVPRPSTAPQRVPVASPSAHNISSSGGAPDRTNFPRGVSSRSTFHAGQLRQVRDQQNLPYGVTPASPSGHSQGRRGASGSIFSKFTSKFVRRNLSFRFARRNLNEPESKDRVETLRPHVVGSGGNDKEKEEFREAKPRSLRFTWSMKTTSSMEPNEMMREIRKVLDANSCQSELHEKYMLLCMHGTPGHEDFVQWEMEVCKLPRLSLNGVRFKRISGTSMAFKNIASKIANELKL

Compound: CN1C(=O)c2sccc2N(C)c2nc(Nc3ccc(S(N)(=O)=O)cc3)ncc21
- Activity [1]: 93%
- MRT inf [2]: 1.36 h
- Activity [3]: 15%
- Activity [4]: 78%
- Activity [5]: 4.3%
- Activity [6]: 100%
- Activity [7]: 71%
- IC50 [8]: 177 nM
- Activity [9]: 85%
- Activity [10]: 48%
- IC50 [11]: 27.9 nM
- Kd [12]: 100 nM
- Activity [13]: 94%
- Activity [14]: 100%
- Activity [15]: Non-Toxic
- Activity [16]: 100%
- Kd [17]: 77 nM
- Activity [18]: 91%
- Activity [19]: 91%
- Activity [20]: 98%
- Activity [21]: 96%
- Activity [22]: 14%
- Activity [23]: 39%
